In brackets after ≈: the same amount, converted by molar mass.
What was measured:
Escherichia coli = experiment: Antibacterial activity against Escherichia coli PTCC 1338 after 24 hrs by microplate alamar blue assay; format: functional; conditions: PTCC 1338, 24 h
Procedure, shortened: (§1)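 Bacteria from Persian type culture collection grown in Mueller–Hinton broth. Inoculum suspensions adjusted to 0.5 McFarland, final inoculum 1.5 ×10⁴. Compounds dissolved in DMSO, serially diluted twofold across the 8–512 range in 96-well plates, Alamar Blue added, sealed plates incubated 24 h at 37 °C. MIC is the lowest concentration preventing the blue-to-pink colour change. Ciprofloxacin was the reference drug.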

[1] = tested on: Salmonella enterica subsp. enterica; experiment: Antibacterial activity against Salmonella enteritidis PTCC 1091 after 24 hrs by microplate alamar blue assay; format: functional, Salmonella enterica subsp. enterica serovar Enteritidis; conditions: PTCC 1091, 24 h; procedure, shortened: as §1
Pseudomonas aeruginosa = experiment: Antibacterial activity against Pseudomonas aeruginosa PTCC 1074 after 24 hrs by microplate alamar blue assay; format: functional; conditions: for MIC: Pseudomonas aeruginosa, PTCC 1074, 24 h; procedure, shortened: as §1
Staphylococcus aureus = experiment: Antibacterial activity against Staphylococcus aureus PTCC 1337 after 24 hrs by microplate alamar blue assay; format: functional; conditions: for MIC: Staphylococcus aureus, PTCC 1337, 24 h; procedure, shortened: as §1
Listeria monocytogenes = experiment: Antibacterial activity against Listeria monocytogenes PTCC 1165 after 24 hrs by microplate alamar blue assay; format: functional; conditions: PTCC 1165, 24 h; procedure, shortened: as §1
Bacillus subtilis = experiment: Antibacterial activity against Bacillus subtilis PTCC 1023 after 24 hrs by microplate alamar blue assay; format: functional; conditions: PTCC 1023, 24 h; procedure, shortened: as §1
Candida albicans = experiment: Antifungal activity against Candida albicans PTCC 5027 after 48 hrs by microplate alamar blue assay; format: functional; conditions: for MIC: Candida albicans, PTCC 5027, 48 h
Procedure, shortened: (§2)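 Fungi from Persian type culture collection, tested in RPMI 1640 buffered with MOPS at pH 7.0. Final inoculum 1.5 ×10⁵. Compounds in DMSO, twofold serial dilutions over 8–512 in 96-well plates with Alamar Blue, incubated 48 h at 25 °C. MIC is the lowest concentration blocking the blue-to-pink shift. Ketoconazole was the reference agent.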

Aspergillus niger = experiment: Antifungal activity against Aspergillus niger 5021 after 48 hrs by microplate alamar blue assay; format: functional; conditions: Aspergillus niger, 5021, 48 h; procedure, shortened: as §2
Aspergillus flavus = experiment: Antifungal activity against Aspergillus flavus PTCC 5003 after 48 hrs by microplate alamar blue assay; format: functional; conditions: PTCC 5003, 48 h; procedure, shortened: as §2

MIC (Escherichia coli)	MIC [1]	MIC (Pseudomonas aeruginosa)	MIC (Staphylococcus aureus)	MIC (Listeria monocytogenes)	MIC (Bacillus subtilis)	MIC (Candida albicans)	MIC (Aspergillus niger)	MIC (Aspergillus flavus)	Compound	-logMIC (Pseudomonas aeruginosa)	-logMIC (Staphylococcus aureus)	-logMIC (Candida albicans)
> 512 µg/mL	> 512 µg/mL	256 µg/mL (≈ 2030 µM)	> 512 µg/mL	512 µg/mL (≈ 4060 µM)	> 512 µg/mL	128 µg/mL (≈ 1010 µM)	512 µg/mL (≈ 4060 µM)	512 µg/mL (≈ 4060 µM)	Cc1cc(=O)c(O)co1	3.59	3.59	3.89
128 µg/mL (≈ 636 µM)	128 µg/mL (≈ 636 µM)	512 µg/mL (≈ 2540 µM)	128 µg/mL (≈ 636 µM)	512 µg/mL (≈ 2540 µM)	256 µg/mL (≈ 1270 µM)	> 512 µg/mL	> 512 µg/mL	> 512 µg/mL	Cc1c(O)c(=O)ccn1-c1ccccc1	3.29	3.89	3.29
512 µg/mL (≈ 2610 µM)	256 µg/mL (≈ 1300 µM)	256 µg/mL (≈ 1300 µM)	512 µg/mL (≈ 2610 µM)	512 µg/mL (≈ 2610 µM)	> 512 µg/mL	512 µg/mL (≈ 2610 µM)	512 µg/mL (≈ 2610 µM)	512 µg/mL (≈ 2610 µM)	CCc1[nH]cc(CN(C)C)c(=O)c1O	3.59	3.29	3.29
–	–	–	–	–	–	–	–	–	Cc1cc(=O)c(OCc2ccccc2)c(CO)o1	3.59	3.59	3.89
–	–	–	–	–	–	–	–	–	O=c1cc(CO)occ1OCc1ccccc1	3.89	3.59	3.89
–	–	–	–	–	–	–	–	–	Cc1cc(=O)c(O)c(CO)o1	3.89	3.59	3.89
64 µg/mL (≈ 288 µM)	16 µg/mL (≈ 72 µM)	512 µg/mL (≈ 2300 µM)	16 µg/mL (≈ 72 µM)	64 µg/mL (≈ 288 µM)	32 µg/mL (≈ 144 µM)	128 µg/mL (≈ 576 µM)	512 µg/mL (≈ 2300 µM)	> 512 µg/mL	Cc1[nH]cc(CN2CCCCC2)c(=O)c1O	3.59	3.29	–
512 µg/mL (≈ 2280 µM)	512 µg/mL (≈ 2280 µM)	256 µg/mL (≈ 1140 µM)	> 512 µg/mL	512 µg/mL (≈ 2280 µM)	512 µg/mL (≈ 2280 µM)	512 µg/mL (≈ 2280 µM)	512 µg/mL (≈ 2280 µM)	512 µg/mL (≈ 2280 µM)	CCc1[nH]cc(CN(CC)CC)c(=O)c1O	3.59	3.29	3.29
512 µg/mL (≈ 2360 µM)	64 µg/mL (≈ 295 µM)	512 µg/mL (≈ 2360 µM)	16 µg/mL (≈ 73.7 µM)	> 512 µg/mL	> 512 µg/mL	512 µg/mL (≈ 2360 µM)	512 µg/mL (≈ 2360 µM)	256 µg/mL (≈ 1180 µM)	Cc1c(O)c(=O)ccn1-c1cccc(O)c1	3.29	3.29	3.59
–	–	–	–	–	–	–	–	–	Cc1cc(=O)c(OCc2ccccc2)c(C(=O)Nc2cccnc2)o1	3.89	3.59	4.49
–	–	–	–	–	–	–	–	–	Cc1cc(=O)c(OCc2ccccc2)c(C(=O)Nc2cccc3ccccc23)o1	3.89	3.59	4.49
–	–	–	–	–	–	–	–	–	Cc1cc(=O)c(O)c(C(=O)Nc2cccnc2)o1	3.89	4.19	3.89
–	–	–	–	–	–	–	–	–	Cc1cc(=O)c(OCc2ccccc2)c(C=O)o1	3.89	4.19	3.89
–	–	–	–	–	–	–	–	–	Cc1cc(=O)c(OCc2ccccc2)c(C(=O)O)o1	3.89	3.59	3.89
512 µg/mL (≈ 2170 µM)	512 µg/mL (≈ 2170 µM)	256 µg/mL (≈ 1080 µM)	> 512 µg/mL	> 512 µg/mL	512 µg/mL (≈ 2170 µM)	128 µg/mL (≈ 542 µM)	512 µg/mL (≈ 2170 µM)	256 µg/mL (≈ 1080 µM)	CCc1[nH]cc(CN2CCCCC2)c(=O)c1O	3.59	3.29	3.29
512 µg/mL (≈ 2810 µM)	512 µg/mL (≈ 2810 µM)	256 µg/mL (≈ 1400 µM)	> 512 µg/mL	512 µg/mL (≈ 2810 µM)	> 512 µg/mL	> 512 µg/mL	512 µg/mL (≈ 2810 µM)	> 512 µg/mL	Cc1[nH]cc(CN(C)C)c(=O)c1O	3.59	3.29	–
–	–	–	–	–	–	–	–	–	Cc1cc(=O)oc2cc(NC(=O)c3cc(=O)c(O)cn3C)ccc12	3.59	4.49	3.89
–	–	–	–	–	–	–	–	–	Cc1cc(=O)oc2cc(NC(=O)c3cc(=O)c(OCc4ccccc4)co3)ccc12	3.59	3.89	3.89
–	–	–	–	–	–	–	–	–	O=C(O)c1cc(=O)c(OCc2ccccc2)co1	3.89	3.59	3.89
–	–	–	–	–	–	–	–	–	Cn1cc(OCc2ccccc2)c(=O)cc1C(=O)Nc1ccccc1	3.59	3.89	3.89
–	–	–	–	–	–	–	–	–	Cn1cc(O)c(=O)cc1C(=O)Nc1ccccc1	3.89	4.8	3.89
–	–	–	–	–	–	–	–	–	Cc1cc(=O)c(O)c(C(=O)Nc2cnc3ccccc3c2)o1	3.89	5.1	–
–	–	–	–	–	–	–	–	–	Cc1cc(=O)c(O)c(C(=O)Nc2cccc3ccccc23)o1	3.89	3.59	3.89
512 µg/mL (≈ 2430 µM)	128 µg/mL (≈ 609 µM)	256 µg/mL (≈ 1220 µM)	512 µg/mL (≈ 2430 µM)	> 512 µg/mL	> 512 µg/mL	512 µg/mL (≈ 2430 µM)	512 µg/mL (≈ 2430 µM)	512 µg/mL (≈ 2430 µM)	CCN(CC)Cc1c[nH]c(C)c(O)c1=O	3.29	4.19	3.89
–	–	–	–	–	–	–	–	–	Cc1cc(=O)oc2cc(NC(=O)c3cc(=O)c(OCc4ccccc4)cn3C)ccc12	3.89	3.59	3.89
–	–	–	–	–	–	–	–	–	Cc1cc(=O)c(OCc2ccccc2)c(C(=O)Nc2cnc3ccccc3c2)o1	3.89	3.89	3.89
–	–	–	–	–	–	–	–	–	O=C(Nc1ccccc1)c1cc(=O)c(OCc2ccccc2)co1	3.59	3.89	3.89
512 µg/mL (≈ 2830 µM)	256 µg/mL (≈ 1410 µM)	512 µg/mL (≈ 2830 µM)	256 µg/mL (≈ 1410 µM)	> 512 µg/mL	512 µg/mL (≈ 2830 µM)	256 µg/mL (≈ 1410 µM)	256 µg/mL (≈ 1410 µM)	256 µg/mL (≈ 1410 µM)	CCCCn1ccc(=O)c(O)c1C	3.29	3.89	3.59
128 µg/mL (≈ 766 µM)	128 µg/mL (≈ 766 µM)	512 µg/mL (≈ 3060 µM)	16 µg/mL (≈ 95.7 µM)	512 µg/mL (≈ 3060 µM)	256 µg/mL (≈ 1530 µM)	256 µg/mL (≈ 1530 µM)	512 µg/mL (≈ 3060 µM)	256 µg/mL (≈ 1530 µM)	CCCn1ccc(=O)c(O)c1C	3.89	3.29	3.29
–	–	–	–	–	–	–	–	–	O=c1cc(CO)occ1O [KOJIC ACID]	3.89	3.59	3.89

Compound	MIC (Escherichia coli)	MIC [1]	MIC (Pseudomonas aeruginosa)	MIC (Staphylococcus aureus)	MIC (Listeria monocytogenes)	MIC (Bacillus subtilis)	MIC (Candida albicans)	MIC (Aspergillus niger)	MIC (Aspergillus flavus)	-logMIC (Pseudomonas aeruginosa)	-logMIC (Staphylococcus aureus)	-logMIC (Candida albicans)
O=c1cc(CCl)occ1O	> 512 µg/mL	> 512 µg/mL	> 512 µg/mL	> 512 µg/mL	> 512 µg/mL	> 512 µg/mL	512 µg/mL (≈ 3190 µM)	128 µg/mL (≈ 797 µM)	16 µg/mL (≈ 99.7 µM)	4.19	3.59	3.89
O=C(O)c1cn(C2CC2)c2cc(N3CCNCC3)c(F)cc2c1=O [CIPROFLOXACIN]	–	1 µg/mL (≈ 3.02 µM)	–	0.5 µg/mL (≈ 1.51 µM)	1 µg/mL (≈ 3.02 µM)	0.06 µg/mL (≈ 0.181 µM)	–	–	–	–	–	–
CC(=O)N1CCN(c2ccc(OCC3COC(Cn4ccnc4)(c4ccc(Cl)cc4Cl)O3)cc2)CC1 (stereo not given) [KETOCONAZOLE]	–	–	–	–	–	–	2 µg/mL (≈ 3.76 µM)	4 µg/mL (≈ 7.53 µM)	8 µg/mL (≈ 15.1 µM)	–	–	–
